From ChEMBL document CHEMBL1143734, “Design, synthesis, binding, and molecular modeling studies of new potent ligands of cannabinoid receptors” (Bioorg Med Chem, 2007)
pIC50, pKi: −log10 of the molar value.

Assays:
Cannabinoid receptor 1 [1] = target: T1, Cannabinoid receptor 1 (Homo sapiens, UniProt P21554); test: (§1) Displacement of [3H]CP-55940 from human CB1 receptor expressed in HEK cells; format: cell-based, HEK293
[2] = target: Cannabinoid receptor (Homo sapiens) (UniProt P34972+P21554); test: Selectivity for human CB1 receptor over human CB2 receptor; format: protein assay
[3] = target: T2, Fatty-acid amide hydrolase 1 (Rattus norvegicus, UniProt P97612); test: Inhibition of rat brain FAAH assessed as inhibition of [14C]anandamide hydrolysis
T2 sequence (P97612 whole entry): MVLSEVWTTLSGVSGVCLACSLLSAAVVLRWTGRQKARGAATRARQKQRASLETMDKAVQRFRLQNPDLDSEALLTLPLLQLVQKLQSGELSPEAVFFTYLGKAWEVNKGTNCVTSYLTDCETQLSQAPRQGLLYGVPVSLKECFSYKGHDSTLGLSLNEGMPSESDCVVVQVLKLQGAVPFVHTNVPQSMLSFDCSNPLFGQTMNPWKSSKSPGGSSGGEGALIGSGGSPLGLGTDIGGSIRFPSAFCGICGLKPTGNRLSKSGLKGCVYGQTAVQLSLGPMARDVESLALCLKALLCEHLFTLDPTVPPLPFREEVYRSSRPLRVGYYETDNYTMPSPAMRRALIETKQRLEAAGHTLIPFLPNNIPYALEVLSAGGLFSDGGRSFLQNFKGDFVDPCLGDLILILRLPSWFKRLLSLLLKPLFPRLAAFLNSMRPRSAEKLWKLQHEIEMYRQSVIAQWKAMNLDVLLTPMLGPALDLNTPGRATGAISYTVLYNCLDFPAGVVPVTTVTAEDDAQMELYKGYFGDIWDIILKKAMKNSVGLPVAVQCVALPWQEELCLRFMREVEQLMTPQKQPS
In short: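 Rat brain membranes incubated with [14C]anandamide (6 µM) and increasing compound concentrations in 50 mM Tris–HCl, pH 9, for 30 min at 37 °C. Mixture extracted with 2 volumes CHCl3/CH3OH (2:1). [14C]ethanolamine in the aqueous phase counted by scintillation. IC50 is the mean of n = 3 experiments.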

Cannabinoid receptor 2 = Cannabinoid receptor 2 (Homo sapiens, UniProt P34972); test: Displacement of [3H]CP-55940 from human CB2 receptor expressed in HEK cells; format: cell-based, HEK293
In short: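 Preliminary screen at 5, 10 and 25 µM, then a complete displacement curve if binding fell by >50% at 10 µM. IC50 converted to Ki using Cheng–Prusoff. Mean of 3 separate experiments.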

Cannabinoid receptor 1 [4] = target: T1, Cannabinoid receptor 1; test: as §1; format: cell-based, HEK293; remark: listed apart in the source
In short: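 Membranes from HEK cells transfected with human CB1. Screen at 5, 10 and 25 µM, then full dose–response for compounds displacing >50% at 10 µM. […] Ki derived from IC50 by Cheng–Prusoff. Means of n = 3 separate experiments.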

Sequence of Cannabinoid receptor 2 (P34972 whole entry): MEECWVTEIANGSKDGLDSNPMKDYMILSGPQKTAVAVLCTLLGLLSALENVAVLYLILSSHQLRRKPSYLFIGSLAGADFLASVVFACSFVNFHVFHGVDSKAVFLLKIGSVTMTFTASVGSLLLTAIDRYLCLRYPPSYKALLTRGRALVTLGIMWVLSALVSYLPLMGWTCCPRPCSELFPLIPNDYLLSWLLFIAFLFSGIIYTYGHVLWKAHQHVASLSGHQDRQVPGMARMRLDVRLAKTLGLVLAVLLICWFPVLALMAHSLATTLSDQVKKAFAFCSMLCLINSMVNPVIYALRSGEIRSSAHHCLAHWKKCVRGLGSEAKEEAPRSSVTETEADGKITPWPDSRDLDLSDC
Sequence of Cannabinoid receptor (Homo sapiens) (P21554 whole entry, looked up): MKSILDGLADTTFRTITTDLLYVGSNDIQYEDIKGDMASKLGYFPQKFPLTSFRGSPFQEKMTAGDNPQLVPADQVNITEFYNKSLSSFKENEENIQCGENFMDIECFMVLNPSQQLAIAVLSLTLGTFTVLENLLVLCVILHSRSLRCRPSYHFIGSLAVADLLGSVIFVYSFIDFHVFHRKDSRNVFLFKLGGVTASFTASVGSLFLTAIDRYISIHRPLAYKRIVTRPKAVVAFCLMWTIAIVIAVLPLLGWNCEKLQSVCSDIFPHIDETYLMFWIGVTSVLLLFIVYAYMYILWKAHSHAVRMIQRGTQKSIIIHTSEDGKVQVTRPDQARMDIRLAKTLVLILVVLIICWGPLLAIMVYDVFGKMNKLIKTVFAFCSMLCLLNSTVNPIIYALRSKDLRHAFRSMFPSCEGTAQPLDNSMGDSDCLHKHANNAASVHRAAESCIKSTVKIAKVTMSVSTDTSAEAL
Sequence of Cannabinoid receptor (Homo sapiens) (P34972 whole entry, looked up): as the sequence (P34972 whole entry) above
T1 sequence (P21554 whole entry): as the sequence (P21554 whole entry, looked up) above

| Structure (SMILES) | pKi (Cannabinoid receptor 1 [1]) | Ratio Ki [2] | pIC50 [3] | pKi (Cannabinoid receptor 2) | pIC50 (Cannabinoid receptor 1 [4]) | pIC50 (Cannabinoid receptor 2) |
| --- | --- | --- | --- | --- | --- | --- |
| CCCCCc1cc(O)cc(OCCCCCCCCCCCC(=O)NC2CC2)c1 | 6.12 | 2.4 | 4.30 | 6.51 |  |  |
| CCCCCCc1ccc(OCCCCCCCCCCC(=O)NCC2CC2)cc1O |  |  | < 4.30 | 5.54 | < 5.00 |  |
| CCCCCc1cc(O)cc(OCCCCCCCCCCC(=O)NCCc2ccc(O)c(O)c2)c1 | 6.25 |  |  |  |  | < 5.00 |
| CCCCCCc1c(O)cccc1OCCCCCCCCCCC(=O)NCc1ccc(OC)c(O)c1 | 5.55 |  | 4.30 | 5.68 |  |  |
| CCCCCCc1c(O)cccc1OCCCCCCCC(=O)NCCO | 6.59 | 0.07 | 4.60 | 5.40 |  |  |
| CCCCCc1cc(O)cc(OCCCCCCCC(=O)NC2CC2)c1 | 7.80 | 0.33 | < 4.30 | 7.41 |  |  |
| CCCCCCc1c(O)cccc1OCCCCCCCC(=O)NC1CC1 | 6.51 | 0.17 | 4.30 | 5.74 |  |  |
| CCCCCc1cc(O)cc(OCCCCCCCCCCCC(=O)NCCO)c1 | 7.22 | 1.5 | < 4.30 | 7.41 |  |  |
| CCCCCCc1ccc(OCCCCCCCC(=O)NC2CC2)cc1O | 7.25 | 0.2 | < 4.30 | 6.55 |  |  |
| CCCCCc1cc(O)cc(OCCCCCCCCCCC(=O)NCc2ccc(OC)c(O)c2)c1 | 5.68 | 1.3 | 5.00 | 5.78 |  |  |
| CCCCCc1cc(O)cc(OCCCCCCCC(=O)NCCO)c1 | 6.89 |  | < 4.30 | 6.41 |  |  |
| CCCCCCc1ccc(OCCCCCCCCCCCC(=O)NC2CC2)cc1O |  |  | < 4.30 | 5.40 | < 5.00 |  |
| CCCCCc1cc(O)cc(OCCCCCCCCCCC(=O)NCC2CC2)c1 | 6.29 | 6.4 | < 4.30 | 7.10 |  |  |
| CCCCCCc1ccc(OCCCCCCCCCCC(=O)NCc2ccc(OC)c(O)c2)cc1O |  | 1.3 | < 4.30 |  | < 5.00 | < 5.00 |
| CCCCCCc1ccc(OCCCCCCCCCCCC(=O)NCCO)cc1O |  |  | 5.00 |  | < 5.00 | < 5.00 |
| CCCCCCc1ccc(OCCCCCCCC(=O)NCCO)cc1O | 6.72 | 0.08 | 4.30 | 5.62 |  |  |
| CCCCCCc1ccc(OCCCCCCCCCCC(=O)NCCc2ccc(O)c(O)c2)cc1O |  |  |  |  | < 5.00 | < 5.00 |
